Measurements from ChEMBL document CHEMBL3397016, “SAR-studies of γ-secretase modulators with PPARγ-agonistic and 5-lipoxygenase-inhibitory activity for Alzheimer's disease” (Bioorg Med Chem Lett, 2015).
Calls of active or inactive are those of the source. The rule behind the calls is not given here.

How the values were obtained:
[1] = target: T1, Presenilin-1 (Homo sapiens, UniProt P49768); test: Activation of wild-type human presenilin-1 stably overexpressed in CHO cells co-expressing wild-type human amyloid precursor protein assessed as amyloid beta 38 formation after 24 hrs by ELISA; assay type: cell-based
[2] = target: T2, Peroxisome proliferator-activated receptor gamma (Homo sapiens) (UniProt P37231); test: Activation of human PPARgamma ligand binding domain expressed in COS7 cells by dual luciferase reporter gene assay relative to 1 uM pioglitazone; assay type: cell-based; details: COS-7
T2 sequence (whole entry): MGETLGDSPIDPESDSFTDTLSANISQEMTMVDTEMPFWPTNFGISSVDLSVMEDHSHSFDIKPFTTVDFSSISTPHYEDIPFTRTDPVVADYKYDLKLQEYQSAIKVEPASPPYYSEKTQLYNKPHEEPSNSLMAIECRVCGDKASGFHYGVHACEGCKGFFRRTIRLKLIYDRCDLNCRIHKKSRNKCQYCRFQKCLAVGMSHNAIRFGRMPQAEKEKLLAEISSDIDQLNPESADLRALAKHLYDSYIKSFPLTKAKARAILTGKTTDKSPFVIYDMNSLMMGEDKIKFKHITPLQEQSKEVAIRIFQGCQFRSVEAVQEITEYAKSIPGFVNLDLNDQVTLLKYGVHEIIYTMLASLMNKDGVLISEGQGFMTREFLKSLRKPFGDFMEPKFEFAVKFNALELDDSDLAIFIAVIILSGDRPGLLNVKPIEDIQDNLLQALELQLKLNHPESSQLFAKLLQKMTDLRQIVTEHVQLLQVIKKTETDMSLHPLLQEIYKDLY

[3] = target: T1, Presenilin-1; test: Inhibition of wild-type human presenilin-1 stably overexpressed in CHO cells co-expressing wild-type human amyloid precursor protein assessed as inhibition of amyloid beta 42 formation after 24 hrs by ELISA; assay type: cell-based
[4] = target: T3, Polyunsaturated fatty acid 5-lipoxygenase (Homo sapiens, UniProt P09917); test: Inhibition of 5-LO in human PMNL assessed as reduction in 5-LO product formation pre-incubated for 15 mins before addition of arachidonic acid substrate by HPLC analysis
T3 sequence (P09917 whole entry): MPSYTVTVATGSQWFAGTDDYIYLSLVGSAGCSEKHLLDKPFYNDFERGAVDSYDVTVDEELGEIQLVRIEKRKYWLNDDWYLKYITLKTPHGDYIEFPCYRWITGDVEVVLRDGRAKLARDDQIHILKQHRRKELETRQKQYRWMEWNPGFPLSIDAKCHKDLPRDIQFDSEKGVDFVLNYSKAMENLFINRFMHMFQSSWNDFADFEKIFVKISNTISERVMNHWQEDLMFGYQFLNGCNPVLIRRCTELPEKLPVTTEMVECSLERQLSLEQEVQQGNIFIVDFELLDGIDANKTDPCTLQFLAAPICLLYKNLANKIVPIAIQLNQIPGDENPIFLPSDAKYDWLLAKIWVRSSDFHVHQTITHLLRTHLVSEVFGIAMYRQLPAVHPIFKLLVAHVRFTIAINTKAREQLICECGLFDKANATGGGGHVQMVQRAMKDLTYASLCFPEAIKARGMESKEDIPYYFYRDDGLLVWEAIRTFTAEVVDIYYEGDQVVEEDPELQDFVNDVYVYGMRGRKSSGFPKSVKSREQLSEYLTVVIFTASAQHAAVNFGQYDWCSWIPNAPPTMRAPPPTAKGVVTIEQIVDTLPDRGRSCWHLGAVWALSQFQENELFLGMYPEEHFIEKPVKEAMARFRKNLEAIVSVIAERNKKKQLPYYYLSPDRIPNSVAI

[5] = target: T4, Peroxisome proliferator-activated receptor gamma (Homo sapiens, UniProt P37231); test: Activation of human PPARgamma ligand binding domain expressed in COS7 cells by dual luciferase reporter gene assay; assay type: cell-based, COS-7
T4 sequence (P37231 whole entry): T2 sequence (whole entry)

[6] = target: T5, Prostaglandin G/H synthase 1 (Ovis aries) (UniProt P05979); test: Inhibition of ovine COX1-mediated 12-HHT formation assessed as remaining activity at 10 uM preincubated for 5 mins before arachidonic acid addition by HPLC analysis
T5 sequence (whole entry): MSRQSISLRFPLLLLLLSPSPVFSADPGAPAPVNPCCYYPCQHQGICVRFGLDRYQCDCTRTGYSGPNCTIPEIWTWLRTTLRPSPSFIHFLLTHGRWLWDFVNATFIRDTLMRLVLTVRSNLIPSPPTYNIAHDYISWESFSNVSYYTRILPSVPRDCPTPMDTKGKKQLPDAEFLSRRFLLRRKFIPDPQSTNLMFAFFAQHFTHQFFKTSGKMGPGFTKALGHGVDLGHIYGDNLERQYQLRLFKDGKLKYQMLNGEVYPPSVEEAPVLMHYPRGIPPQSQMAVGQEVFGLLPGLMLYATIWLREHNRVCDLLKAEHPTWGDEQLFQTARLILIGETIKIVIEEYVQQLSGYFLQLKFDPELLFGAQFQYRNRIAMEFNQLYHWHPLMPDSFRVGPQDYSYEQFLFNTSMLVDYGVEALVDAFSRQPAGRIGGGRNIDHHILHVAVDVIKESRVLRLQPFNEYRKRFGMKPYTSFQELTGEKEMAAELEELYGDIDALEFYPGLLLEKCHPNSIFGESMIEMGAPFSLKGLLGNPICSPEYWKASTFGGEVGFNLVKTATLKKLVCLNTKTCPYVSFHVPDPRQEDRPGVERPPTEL
Procedure, shortened: (§1)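 Cell-free enzyme assays. Data given either as IC50 or as remaining enzyme activity at 10 µM test concentration.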

[7] = target: T6, Prostaglandin G/H synthase 2 (Homo sapiens, UniProt P35354); test: Inhibition of human recombinant COX2-mediated 12-HHT formation preincubated for 5 mins before arachidonic acid addition by HPLC analysis; procedure, shortened: as §1
T6 sequence (P35354 whole entry): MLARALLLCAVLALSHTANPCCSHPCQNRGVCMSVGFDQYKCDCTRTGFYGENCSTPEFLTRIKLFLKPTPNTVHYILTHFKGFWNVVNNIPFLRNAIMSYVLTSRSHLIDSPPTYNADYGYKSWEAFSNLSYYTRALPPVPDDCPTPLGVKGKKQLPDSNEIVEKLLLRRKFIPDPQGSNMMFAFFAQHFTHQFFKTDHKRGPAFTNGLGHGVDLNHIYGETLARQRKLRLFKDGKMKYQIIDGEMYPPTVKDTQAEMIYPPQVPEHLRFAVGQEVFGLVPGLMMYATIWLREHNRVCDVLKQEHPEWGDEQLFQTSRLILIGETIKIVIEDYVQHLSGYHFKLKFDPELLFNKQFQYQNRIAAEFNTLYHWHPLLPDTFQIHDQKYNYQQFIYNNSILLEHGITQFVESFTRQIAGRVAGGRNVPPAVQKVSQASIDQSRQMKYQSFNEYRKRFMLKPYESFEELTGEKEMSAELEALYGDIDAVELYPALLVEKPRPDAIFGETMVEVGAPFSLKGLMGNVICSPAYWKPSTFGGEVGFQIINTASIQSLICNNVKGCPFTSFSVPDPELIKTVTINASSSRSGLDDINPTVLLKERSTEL

[8] = target: T7, Prostaglandin G/H synthase 2 (Homo sapiens) (UniProt P35354); test: Inhibition of human recombinant COX2-mediated 12-HHT formation assessed as remaining activity at 10 uM preincubated for 5 mins before arachidonic acid addition by HPLC analysis; procedure, shortened: as §1
T7 sequence (whole entry): T6 sequence (P35354 whole entry)

[9] = target: T8, Prostaglandin G/H synthase 1 (Ovis aries, UniProt P05979); test: Inhibition of ovine COX1-mediated 12-HHT formation preincubated for 5 mins before arachidonic acid addition by HPLC analysis; procedure, shortened: as §1
T8 sequence (P05979 whole entry): T5 sequence (whole entry)

[10] = target: T9, Prostaglandin E synthase (Homo sapiens, UniProt O14684); test: Inhibition of mPGES-1-mediated PGE2 formation in interleukin-1beta-stimulated human A549 microsomal membranes preincubated for 15 mins before PGH2 addition by RP-HPLC analysis
T9 sequence (O14684 whole entry): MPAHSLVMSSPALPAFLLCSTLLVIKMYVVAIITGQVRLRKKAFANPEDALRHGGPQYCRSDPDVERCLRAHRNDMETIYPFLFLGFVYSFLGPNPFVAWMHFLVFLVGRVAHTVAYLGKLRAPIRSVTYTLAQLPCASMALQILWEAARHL

## CCCC/C(=C\c1cc(OCc2cccnc2)ccc1OCc1ccc(C(F)(F)F)cc1)C(=O)O
[1]
  EC50: 23.2 µM
[2]
  max activation: 120%
[3]
  IC50: 32.1 µM
[4]; read-out: IC50
  IC50: 2.3 µM
[5]; read-out: EC50
  EC50: 2.56 µM

## CCCC/C(=C\c1cc(OCc2ccc(F)cc2)ccc1OCc1ccc(C(F)(F)F)cc1)C(=O)O
[1]
  EC50: 13.8 µM
[6]
  Activity: 78.4%
[2]
  max activation: 76%
[7]
  IC50: > 10 µM
[8]
  Activity: 84.2%
[3]
  IC50: 7 µM
[4]; read-out: IC50
  IC50: 0.5 µM
[9]
  IC50: > 10 µM
[10]
  IC50: 4.9 µM
[5]; read-out: EC50
  EC50: 5.17 µM

## CCCCC(Sc1nc(OCCc2ccccc2)cc(OCCc2ccccc2)n1)C(=O)O (stereo unspecified)
[1]
  EC50: 11.3 µM
[2]
  max activation: 61%
[3]
  IC50: 22.8 µM

## CCCC/C(=C\c1cc(OCc2csc(-c3ccc(C(F)(F)F)cc3)n2)ccc1OCc1ccc(C(F)(F)F)cc1)C(=O)O
[1]
  EC50: 10.7 µM
[6]
  Activity: 73.5%
[2]
  max activation: inactive
[7]
  IC50: > 10 µM
[8]
  Activity: 84.4%
[3]
  IC50: 2.3 µM
[4]; read-out: IC50
  IC50: 0.9 µM
[9]
  IC50: > 10 µM
[10]
  IC50: > 10 µM
[5]; cos-7
  EC50: Not Active

## CCCC/C(=C\c1cc(OCc2ccc(-c3ccccc3)cc2)ccc1OCc1ccc(C(F)(F)F)cc1)C(=O)O
[1]
  EC50: 3.2 µM
[3]
  IC50: 11.9 µM
[4]
  IC50: Not Active
[5]; cos-7
  EC50: Not Active

## CCCC/C(=C\c1cc(OCc2ccc(C(F)(F)F)cc2)ccc1OCc1ccc(C(F)(F)F)cc1)C(=O)O
[1]
  EC50: 1.1 µM
[7]
  IC50: > 10 µM
[3]
  IC50: 1.2 µM
[9]
  IC50: > 10 µM
[10]
  IC50: > 10 µM

## CCCC/C(=C\c1cc(OCc2ccc(OCCN3CCOCC3)cc2)ccc1OCc1ccc(C(F)(F)F)cc1)C(=O)O
[1]
  EC50: 0.97 µM
[6]
  Activity: 91.3%
[2]
  max activation: 66%
[7]
  IC50: > 10 µM
[8]
  Activity: 95%
[3]
  IC50: 2.2 µM
[4]; read-out: IC50
  IC50: 0.9 µM
[9]
  IC50: > 10 µM
[10]
  IC50: 8.7 µM
[5]; read-out: EC50
  EC50: 3.77 µM

## CCCC/C(=C\c1cc(OCc2ccc(CCCC)cc2)ccc1OCc1ccc(C(F)(F)F)cc1)C(=O)O
[1]
  EC50: 4.4 µM
[3]
  IC50: 4.4 µM
[4]
  IC50: Not Active
[5]; cos-7
  EC50: Not Active

## CCCC/C(=C\c1cc(Oc2ccccc2)ccc1OCc1ccc(C(F)(F)F)cc1)C(=O)O
[1]
  EC50: 15.6 µM
[2]
  max activation: 76%
[3]
  IC50: 14.9 µM
[4]; read-out: IC50
  IC50: 2.1 µM
[5]; read-out: EC50
  EC50: 0.72 µM

## CCCC/C(=C\c1cc(OCC(c2ccccc2)c2ccccc2)ccc1OCc1ccc(C(F)(F)F)cc1)C(=O)O
[1]
  EC50: 11.2 µM
[6]
  Activity: 61.1%
[2]
  max activation: 97%
[7]
  IC50: > 10 µM
[8]
  Activity: 79.5%
[3]
  IC50: 11.4 µM
[4]; read-out: IC50
  IC50: 0.25 µM
[9]
  IC50: > 10 µM
[10]
  IC50: > 10 µM
[5]; read-out: EC50
  EC50: 1.26 µM

## CCCCC(Sc1nc(OCCC2CCCCC2)cc(OCCC2CCCCC2)n1)C(=O)O (stereo unspecified)
[1]
  EC50: 4.6 µM
[2]
  max activation: 71%
[3]
  IC50: 5.1 µM

## CCCC/C(=C\c1cc(OCc2ccc(-c3csc(C)n3)cc2)ccc1OCc1ccc(C(F)(F)F)cc1)C(=O)O
[1]
  EC50: 2.2 µM
[3]
  IC50: 20.2 µM
[4]; read-out: IC50
  IC50: 6.7 µM
[5]; cos-7
  EC50: Not Active

## CCCC/C(=C\c1cc(OCc2ccc(Oc3ccccn3)cc2)ccc1OCc1ccc(C(F)(F)F)cc1)C(=O)O
[1]
  EC50: 4.5 µM
[6]
  Activity: 75.7%
[7]
  IC50: > 10 µM
[8]
  Activity: 91.1%
[3]
  IC50: 5 µM
[4]; read-out: IC50
  IC50: 0.2 µM
[9]
  IC50: > 10 µM
[10]
  IC50: 10 µM
[5]; cos-7
  EC50: Not Active

## CCCC/C(=C\c1cc(OCc2ccc(OCc3ccccc3)cc2)ccc1OCc1ccc(C(F)(F)F)cc1)C(=O)O
[1]
  EC50: 1.8 µM
[3]
  IC50: 8.5 µM
[4]
  IC50: Not Active
[5]; cos-7
  EC50: Not Active
